Results published in ChEMBL document CHEMBL3774373, “Activity and Predicted Nephrotoxicity of Synthetic Antibiotics Based on Polymyxin B” (J Med Chem, 2016).
≈ marks a conversion by molar mass, not a printed value. Bridge positions count the residues as written; N and C are the ends. Square brackets hold non-standard residues; d marks the D form. Peptide text beside a SMILES is read from it. * marks the point of attachment. ξ: configuration not given here. Bip = N[C@@H](Cc1ccc(-c2ccccc2)cc1)C(=O)O; ξGly(octyl) = CCCCCCCCC(N)C(=O)O; dDab = NCC[C@@H](N)C(=O)O; hSer = N[C@@H](CCO)C(=O)O; Octanoyl = CCCCCCCC(=O)*; Dab = NCC[C@H](N)C(=O)O

Columns and labels:
[1] = Cytotoxicity against human HepG2 cells after 24 hrs by resazurin assay; format: cell-based; conditions: HepG2 cells
[2] = test system: Escherichia coli; experiment: Antibacterial activity against Escherichia coli ATCC 25922 after 18 hrs by 2 fold serial dilution method; format: functional; conditions: ATCC 25922, 18 h
Method in brief: (§1)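 Overnight cultures in nutrient or Mueller Hinton broth at 37 °C with shaking, diluted 50-fold into fresh MHB and grown 1.5–3 h to mid-log. Inoculum 5×10^5 CFU/mL in 2-fold serial dilutions, final range 32 to 0.015 μg/mL. MIC read visually after 18 h at 37 °C as the lowest concentration with no visible growth.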

[3] = test system: Klebsiella pneumoniae; experiment: Antibacterial activity against clinical isolate carbapenem and polymyxin resistant Klebsiella pneumoniae Koprana 100650661:1 after 18 hrs by 2 fold serial dilution method; format: functional; conditions: Koprana 100650661:1, 18 h
Method in brief: (§2)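 Polymyxin-resistant clinical isolates were grown overnight at 37 °C in NB or MHB with shaking, diluted 50-fold in MHB and grown 1.5–3 h to mid-log phase. The inoculum was 5×10^5 CFU/mL. Compounds were 2-fold broth serial dilutions, final 32 to 0.015 μg/mL; the polymyxin controls ran 128–0.06 μg/mL. The MIC was the lowest concentration with no visible growth after 18 h at 37 °C.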

[4] = test system: Staphylococcus aureus; experiment: microbe, parasite or virus in culture; conditions: ATCC 25923, 18 h
[5] = test system: Acinetobacter baumannii; experiment: Antibacterial activity against Acinetobacter baumannii ATCC 19606 after 18 hrs by 2 fold serial dilution method; format: functional; conditions: ATCC 19606, 18 h; method in brief: as §1
[6] = test system: Klebsiella pneumoniae; experiment: Antibacterial activity against multidrug resistant Klebsiella pneumoniae ATCC 700603 after 18 hrs by 2 fold serial dilution method; format: functional; conditions: Klebsiella pneumoniae, 700603, 18 h
Method in brief: (§3)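 Overnight cultures at 37 °C in nutrient or Mueller Hinton broth with shaking were diluted 50-fold in MHB and grown 1.5–3 h to mid-log phase. The inoculum was 5×10^5 CFU/mL in MHB. Compounds were 2-fold serially diluted, final 32 to 0.015 μg/mL. After 18 h at 37 °C, the MIC was read visually as the lowest concentration with no visible growth.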

[7] = test system: Klebsiella pneumoniae; experiment: Antibacterial activity against Klebsiella pneumoniae ATCC 13883 after 18 hrs by 2 fold serial dilution method; format: functional; conditions: ATCC 13883, 18 h; method in brief: as §1
[8] = test system: Acinetobacter baumannii; experiment: Antibacterial activity against clinical isolate carbapenem and polymyxin resistant Acinetobacter baumannii Ptyela 100734512:2 after 18 hrs by 2 fold serial dilution method; format: functional; conditions: Ptyela 100734512:2, 18 h; method in brief: as §2
[9] = test system: Klebsiella pneumoniae; experiment: Antibacterial activity against clinical isolate carbapenem and polymyxin resistant Klebsiella pneumoniae 138-16357-20362 after 18 hrs by 2 fold serial dilution method; format: functional; conditions: 138-16357-20362, 18 h; method in brief: as §2
[10] = test system: Pseudomonas aeruginosa; experiment: Antibacterial activity against Pseudomonas aeruginosa ATCC 27853 after 18 hrs by 2 fold serial dilution method; format: functional; conditions: ATCC 27853, 18 h; method in brief: as §1
[11] = test system: Pseudomonas aeruginosa; experiment: Antibacterial activity against clinical isolate polymyxin resistant Pseudomonas aeruginosa PA9704 after 18 hrs by 2 fold serial dilution method; format: functional; conditions: PA9704, 18 h; method in brief: as §2
[12] = test system: Klebsiella pneumoniae; experiment: Antibacterial activity against Klebsiella pneumoniae ATCC BAA-2146 expressing NDM-1 after 18 hrs by 2 fold serial dilution method; format: functional; conditions: ATCC BAA-2146, 18 h; method in brief: as §3
[13] = test system: Pseudomonas aeruginosa; experiment: Antibacterial activity against clinical isolate polymyxin resistant Pseudomonas aeruginosa FADDI-PA070 after 18 hrs by 2 fold serial dilution method; format: functional; conditions: FADDI-PA070, 18 h; method in brief: as §2

SMILES | CC50 at 24 h [1] [µM] | MIC [2] [µg/mL] | MIC [3] [µg/mL] | MIC [4] [µg/mL] | MIC [5] [µg/mL] | MIC [6] [µg/mL] | MIC [7] [µg/mL] | MIC [8] [µg/mL] | MIC [9] [µg/mL] | MIC [10] [µg/mL] | MIC [11] [µg/mL] | MIC [12] [µg/mL] | MIC [13] [µg/mL]
CCCCCCCC(=O)N[C@@H](CCN)C(=O)N[C@H](C(=O)N[C@@H](CCN)C(=O)N[C@H]1CCNC(=O)[C@H]([C@@H](C)O)NC(=O)[C@H](CCN)NC(=O)[C@H](CCN)NC(=O)[C@H](Cc2ccc(-c3ccccc3)cc2)NC(=O)[C@@H](Cc2ccccc2)NC(=O)[C@H](CCN)NC1=O)[C@@H](C)O (Octanoyl-[Dab]T[Dab][Dab][Dab][dF][Bip][Dab][Dab]T; lactam 4-C) | 117 | 1 (≈ 0.769 µM) | 32 (≈ 24.6 µM) | 8 (≈ 6.16 µM) | 1 (≈ 0.769 µM) | 2 (≈ 1.54 µM) | 4 (≈ 3.08 µM) | 32 (≈ 24.6 µM) | > 32 | 2 (≈ 1.54 µM) | 16 (≈ 12.3 µM) | 1 (≈ 0.769 µM) | 16 (≈ 12.3 µM)
CCCCCCCCC1NC(=O)[C@@H](Cc2ccccc2)NC(=O)[C@H](CCN)NC(=O)[C@@H](NC(=O)[C@H](CCN)NC(=O)[C@@H](NC(=O)[C@H](CCN)NC(=O)CCCCCCC)[C@@H](C)O)CCNC(=O)[C@H]([C@@H](C)O)NC(=O)[C@H](CCN)NC(=O)[C@H](CCN)NC1=O (stereo partly drawn) (Octanoyl-[Dab]T[Dab][Dab][Dab][dF][ξGly(octyl)][Dab][Dab]T; lactam 4-C) | 116 | 1 (≈ 0.803 µM) | 32 (≈ 25.7 µM) | 8 (≈ 6.42 µM) | 1 (≈ 0.803 µM) | 2 (≈ 1.61 µM) | 2 (≈ 1.61 µM) | 8 (≈ 6.42 µM) | 32 (≈ 25.7 µM) | 2 (≈ 1.61 µM) | 8 (≈ 6.42 µM) | 1 (≈ 0.803 µM) | 16 (≈ 12.8 µM)
CCCCCCCCC1NC(=O)[C@H](CCN)NC(=O)[C@@H](NC(=O)[C@H](CCN)NC(=O)[C@@H](NC(=O)[C@H](CCN)NC(=O)CCCCCCC)[C@@H](C)O)CCNC(=O)[C@H]([C@@H](C)O)NC(=O)[C@H](CCN)NC(=O)[C@H](CCN)NC(=O)[C@H](CC(C)C)NC1=O (stereo partly drawn) (Octanoyl-[Dab]T[Dab][Dab][Dab][ξGly(octyl)]L[Dab][Dab]T; lactam 4-C) | 254 | 2 (≈ 1.65 µM) | 16 (≈ 13.2 µM) | 16 (≈ 13.2 µM) | 1 (≈ 0.825 µM) | 1 (≈ 0.825 µM) | 2 (≈ 1.65 µM) | 16 (≈ 13.2 µM) | 16 (≈ 13.2 µM) | 2 (≈ 1.65 µM) | 8 (≈ 6.6 µM) | 1 (≈ 0.825 µM) | 4 (≈ 3.3 µM)
CCCCCCCC(=O)N[C@@H](CCN)C(=O)N[C@H](C(=O)N[C@@H](CCN)C(=O)N[C@H]1CCNC(=O)[C@H]([C@@H](C)O)NC(=O)[C@H](CCN)NC(=O)[C@H](CCN)NC(=O)[C@H](CC(C)C)NC(=O)[C@@H](Cc2ccccc2)NC(=O)[C@H](CCO)NC1=O)[C@@H](C)O (Octanoyl-[Dab]T[Dab][Dab][hSer][dF]L[Dab][Dab]T; lactam 4-C) | > 300 | 16 (≈ 13.4 µM) | > 32 | > 32 | > 32 | > 32 | > 32 | > 32 | > 32 | > 32 | > 32 | 32 (≈ 26.9 µM) | > 32
CCCCCCCC(=O)N[C@@H](CCN)C(=O)N[C@H](C(=O)N[C@H](CCN)C(=O)N[C@H]1CCNC(=O)[C@H]([C@@H](C)O)NC(=O)[C@H](CCN)NC(=O)[C@H](CCN)NC(=O)[C@H](CC(C)C)NC(=O)[C@@H](Cc2ccccc2)NC(=O)[C@H](CCN)NC1=O)[C@@H](C)O (Octanoyl-[Dab]T[dDab][Dab][Dab][dF]L[Dab][Dab]T; lactam 4-C) | > 300 | 4 (≈ 3.36 µM) | > 32 | > 32 | 1 (≈ 0.841 µM) | 1 (≈ 0.841 µM) | 0.5 (≈ 0.42 µM) | > 32 | > 32 | 2 (≈ 1.68 µM) | 32 (≈ 26.9 µM) | 4 (≈ 3.36 µM) | > 32
CCCCCCCC(=O)N[C@@H](CCN)C(=O)N[C@H](C(=O)N[C@H](CO)C(=O)N[C@H]1CCNC(=O)[C@H]([C@@H](C)O)NC(=O)[C@H](CCN)NC(=O)[C@H](CCN)NC(=O)[C@H](CC(C)C)NC(=O)[C@@H](Cc2ccccc2)NC(=O)[C@H](CCN)NC1=O)[C@@H](C)O (Octanoyl-[Dab]T[dS][Dab][Dab][dF]L[Dab][Dab]T; lactam 4-C) | > 300 | 4 (≈ 3.4 µM) | > 32 | > 32 | 1 (≈ 0.85 µM) | 2 (≈ 1.7 µM) | 0.5 (≈ 0.425 µM) | > 32 | > 32 | 2 (≈ 1.7 µM) | > 32 | 16 (≈ 13.6 µM) | > 32
